Records with an inconclusive call do not appear. Activity calls are given as the source filed them.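 The calls were made as follows: active = luminescence cut by more than half of the full-inhibition control window in a dose series; inconclusive = no clear call, values can overlap the other calls; inactive = signal rising instead of falling, or the rest.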

This note sets out measurements from PubChem BioAssay AID493236 (Broad Institute, 2011).

The test system of the assay is proteasome chymotrypsin-like activity (human). Nature of the assay: proteasome chymotrypsin-like activity inhibitors, dose response, counter-screen for HIF pathway activator project, cell-based, U2OS, luminescence, dry powder, set 4 (AID 493236). Particulars: U2OS cells, Proteasome-Glo chymotrypsin luminescence; series mostly up to 38 µM; activity change, negative = inhibition: at the top concentration. In a few lines: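 System: U2OS cells. Input: 2,500 U2OS cells per well. Compound dosing: 8-point threefold dilution series, source stock top 16.5 mM. Timing: 24 h plating, 4 h compound, 2 h reagent. Technique: Proteasome-Glo luminescence. Evaluation: percent activity relative to MG132 and DMSO. Controls: MG132 (1 µM) and DMSO. Repeats: each compound tested in duplicate.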
On the technique in general: The purpose of a counterscreen is to sort out artefacts and off-target activity.
In the case of `c1ccc(-c2nnc(-c3ccccn3)nc2NCC2CCOCC2)cc1`, the “activity change, negative = inhibition” value is -4.29% (inactive).
As to `O=C(NCCCN1CCOCC1)c1cc(-c2ccccc2)on1`, the “activity change, negative = inhibition” value is -1.67% (inactive).
The value for `O=C(c1cc(-c2ccccc2)on1)N1CCC(N2CCOCC2)CC1` was 3.6% (inactive).
The value for `c1ccc(-c2nnc(-c3ccccn3)nc2Nc2cnc3ccccc3n2)cc1` was -6.01% (inactive).
The value for `Cc1ccc(Nc2nc(-c3ccccn3)nnc2-c2ccccc2)cn1` was -0.351% (inactive); that for `O=C(Nc1ncc(-c2ccccc2)o1)c1cc(-c2ccccc2)on1` was 1.92% (inactive); that for `c1ccc(-c2nnc(-c3ccccn3)nc2N2CCC(C3CCCCC3)C2)cc1` (centres undefined) was -2.79% (inactive).
Consider `Cc1cccc(Nc2nc(-c3ccccn3)nnc2-c2ccccc2)n1`, for which the “activity change, negative = inhibition” value was 6.59% (inactive).
For `c1ccc(-c2nnc(-c3ccccn3)nc2N2CCC(c3ccccc3)C2)cc1` (centres undefined), the “activity change, negative = inhibition” value is 1.51% (inactive).
The value for `CC(C)(C)CCNc1nc(-c2ccccn2)nnc1-c1ccccc1` was -2.25% (inactive); that for `Clc1cccc(CNc2nc(-c3ccccn3)nnc2-c2ccccc2)c1` was -1.26% (inactive).
The value for `COc1ccccc1N1CCN(Cc2ccc(O)c3ncccc23)CC1` was -1.65% (inactive); that for `CC1CN(Cc2ccc(O)c3ncccc23)CC(C)O1` (centres undefined) was -10% (inactive); that for `CCCCNC(=O)c1cc(-c2ccccc2)on1` was 0.305% (inactive).
To `COc1ccc(CNc2nc(-c3ccccn3)nnc2-c2ccccc2)cc1` belongs -0.602% (inactive); to `C[C@H](Nc1nc(-c2ccccn2)nnc1-c1ccccc1)C1CCCCC1`, 2.06% (inactive).
For the molecule `c1ccc(-c2nnc(-c3ccccn3)nc2NCC2CCCCC2)cc1`, the “activity change, negative = inhibition” value was -0.951% (inactive).
To `Cc1ccccc1CNc1nc(-c2ccccn2)nnc1-c1ccccc1` belongs 2.35% (inactive); to `O=C(Nc1ccc2ccccc2n1)c1cc(-c2ccccc2)on1`, -3.31% (inactive).
